From ChEMBL document CHEMBL1132294, “Derivatives of the new ring system indolo[1,2-c]benzo[1,2,3]triazine with potent antitumor and antimicrobial activity” (J Med Chem, 1999)
Converted amounts (≈) assume the structure as drawn.

Tests used:
KB [1] = assay: Antiproliferative activity against drug-resistant tumor cell line KBMDR.; format: functional, cell-based; conditions: Homo sapiens
Outline: (§1)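 Solid-tumour and KB lines: exponentially growing cells seeded at 5×10⁴ cells/mL, allowed to adhere 16 h, then serial drug dilutions added. Viability by MTT after 4 days. Growth expressed as % of untreated controls, 50% inhibitory concentration by linear regression. Untreated cells undergo at least three rounds of multiplication.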

KB [2] = assay: Antiproliferative activity against drug-resistant tumor cell line KBwt.; format: functional, cell-based; conditions: Homo sapiens; outline: as §1
KB [3] = assay: Antiproliferative activity against drug-resistant tumor cell line KBCamp.; format: functional, cell-based; conditions: Homo sapiens; outline: as §1
KB [4] = assay: Antiproliferative activity against drug-resistant tumor cell line KB7D.; format: functional, cell-based; conditions: Homo sapiens; outline: as §1
KB [5] = assay: Antiproliferative activity against drug-resistant tumor cell line KBV20C.; format: functional, cell-based; conditions: Homo sapiens; outline: as §1
Staphylococcus = assay: Antibacterial activity was evaluated against staphylococcus; format: functional
Outline: (§2)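 Recent clinical isolates grown in nutrient broth, pH 7.2, inoculum 10³ bacterial cells/tube, with serial compound dilutions. […] Mean of at least three separate experiments.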

Mycobacterium = assay: Antibacterial activity was evaluated against MAC (Mycobacterium Avium Complex ); format: functional
Outline: (§3)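 Mycobacterial suspension (turbidity of 1 McFarland standard, 10⁸ CFU/mL) added to Middlebrook 7H9 with 0.5% glycerol, 10% OADC and serial compound dilutions. Incubated at 37 °C, 1 day for M. smegmatis and M. fortuitum, 9 days for MAC. Viable mycobacteria counted by MTT. MIC given as mean of at least three separate experiments.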

[6] = test system: Mycobacterium tuberculosis; assay: Antibacterial activity was evaluated against Mycobacterium tuberculosis (ATCC); format: functional
Outline: (§4)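 Broth microdilution in Middlebrook 7H9 with 0.5% glycerol and 10% OADC, containing serial concentrations of compound (diluted in medium from a DMSO solution). Plates were incubated 9 days at 37 °C, and viable bacteria were read by MTT. MIC is the mean of at least three separate experiments.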

[7] = test system: Mycobacterium tuberculosis; assay: Antibacterial activity was evaluated against Mycobacterium tuberculosis (clinical isolate 1104); format: functional; outline: as §4
Salmonella = assay: Antibacterial activity was evaluated against salmonella.; format: functional; outline: as §2
[8] = test system: Mycolicibacterium smegmatis; assay: Antibacterial activity was evaluated against Mycobacterium smegmatis; format: functional; outline: as §3
Shigella = assay: Antibacterial activity was evaluated against shigella.; format: functional; outline: as §2
[9] = test system: Mycolicibacterium fortuitum; assay: Antibacterial activity was evaluated against Mycobacterium fortuitum.; format: functional; outline: as §3
Streptococcus = assay: Antibacterial activity was evaluated against streptococcus.; format: functional; outline: as §2
CCRF-SB = assay: Antitumor activity was evaluated against leukemia cell line CCRF-SB(human acute B lymphoblastic leukemia).; format: functional, cell-based
Outline: (§5)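 Exponentially growing leukemia/lymphoma cells resuspended at 1×10⁵ cells/mL in RPMI with serial drug dilutions. Viability by MTT after 4 days at 37 °C. Concentration giving 50% growth inhibition versus untreated controls found by linear regression. Mean of at least three experiments.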

ACHN = assay: Antitumor activity was evaluated against human renal adenocarcinoma cell line ACHN.; format: functional, cell-based; outline: as §1
HeLa = assay: Antitumor activity was evaluated against human cervix carcinoma cell line HeLa.; format: functional, cell-based; outline: as §1
IMR-32 = assay: Antitumor activity was evaluated against human neuroblastoma cell line IMR-32.; format: functional, cell-based; outline: as §1
WIL2-NS = assay: Antitumor activity was evaluated against lymphoma cell line Wil2-NS (human splenic B lymphoblastoid cells).; format: functional, cell-based; outline: as §5
L1210 = assay: Antitumor activity was evaluated against leukemia cell line L1210 (mouse leukemia).; format: functional, cell-based; outline: as §5
CHO-K1 = assay: Antitumor activity was evaluated against Chinese hamster ovary carcinoma cell line CHO-K1.; format: functional, cell-based; conditions: Cricetulus griseus; outline: as §1
Trichophyton benhamiae = assay: Antimycotic activity against Trichophyton mentagrophytes was evaluated. MIC was defined as compound concentration at which no macroscopic signs of fungal growth were detected.; format: functional, Arthroderma benhamiae
Outline: (§6)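 Yeast inocula from 30 h Sabouraud dextrose broth cultures at 37 °C, diluted to 5×10³ cells/mL. Dermatophyte inocula from 5-day cultures, homogenized and diluted to 0.05 OD₅₉₀/mL. Inocula added to medium with serial dilutions, incubated at 37 °C, read visually at 2 days (yeast) or 3 days (dermatophytes). Mean of at least three experiments.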

5637 = assay: Antitumor activity was evaluated against human bladder carcinoma cell line 5637.; format: functional, cell-based; outline: as §1
CCRF-CEM = assay: Antitumor activity was evaluated against leukemia cell line CCRF-CEM(human acute T lymphoblastic leukemia).; format: functional, cell-based
Outline: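 Exponentially growing leukemia/lymphoma cells resuspended at 1×10⁵ cells/mL in RPMI with serial drug dilutions. Viability by MTT after 4 days at 37 °C. Mean of at least three experiments.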

MOLT-4 = assay: Antitumor activity was evaluated against leukemia cell line MOLT-4(human acute T lymphoblastic leukemia); format: functional, cell-based; outline: as §5
Candida parapsilosis = assay: Antimycotic activity against Candida parapsilosis was evaluated as compound concentration at which no macroscopic signs of fungal growth were detected; format: functional; conditions: Lodderomyces parapsilosis; outline: as §6
Candida albicans = assay: Antimycotic activity against Candida albicans was evaluated as minimum inhibitory concentration of compound at which no macroscopic signs of fungal growth were detected; format: functional; outline: as §6
Cryptococcus neoformans = assay: Antimycotic activity against Cryptococcus neoformans was evaluated. MIC was defined as compound concentration at which no macroscopic signs of fungal growth were detected.; format: functional; outline: as §6
Candida tropicalis = assay: Antimycotic activity against Candida paratropicalis was evaluated. MIC was defined as compound concentration at which no macroscopic signs of fungal growth were detected.; format: functional; outline: as §6
MT4 = assay: Antitumor activity was evaluated against leukemia cell line MT-4(human CD4+ T cells expressing the TAT gene of HTLV-1).; format: functional, cell-based; outline: as §5
HT-29 = assay: Antitumor activity was evaluated against human colon adenocarcinoma cell line HT-29.; format: functional, cell-based; outline: as §1
Aspergillus fumigatus = assay: Antimycotic activity against Aspergillus fumigatus was evaluated as compound minimum inhibitory concentration at which no macroscopic signs of fungal growth were detected.; format: functional
Homo sapiens [10] = species on record: Homo sapiens; assay: In vitro Antiproliferative activity against peripheral blood lymphocytes (PBL) by treating PBL with compound for 3 days, then stimulating with PHA and then resuspending in compound free medium.; format: functional; conditions: 72 h
Outline: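 Resting donor PBL held at 1×10⁶ cells/mL and treated with compound for up to 3 days, then washed. Stimulated with PHA for 24 h, diluted to 1×10⁵ cells/mL in drug-free medium with PHA and IL-2. Viability read after 6 days at 37 °C. Mean ±SD of three experiments.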

Homo sapiens [11] = species on record: Homo sapiens; assay: In vitro Antiproliferative activity against peripheral blood lymphocytes (PBL) after stimulating PBL with PHA and then resuspending in IL-2-containing medium in the presence of compound.; format: functional
Outline: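 PBL from HIV-negative donors, isolated on Ficoll-Hypaque and rested overnight. Stimulated with PHA 2.5 μg/mL for 24 h, diluted to 1×10⁵ cells/mL in medium with PHA, IL-2 50 U/mL and compound. Viable cells counted after 6 days. Mean ±SD of three experiments.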

Lymphoblastoid cell = assay: Cytotoxicity was evaluated against lymphoblastoid cell line.; format: functional; conditions: Homo sapiens

Structure (SMILES) | IC50 (KB [1]) [nM] | IC50 (KB [2]) [nM] | IC50 (KB [3]) [nM] | IC50 (KB [4]) [nM] | IC50 (KB [5]) [nM] | MIC (Staphylococcus) [µM] | MIC (Mycobacterium) [µM] | MIC [6] [µM] | MIC [7] [µM] | MIC (Salmonella) [µM] | MIC [8] [µM] | MIC (Shigella) [µM] | MIC [9] [µM] | MIC (Streptococcus) [µM] | IC50 (CCRF-SB) [nM] | MIC (Trichophyton benhamiae) [µM] | MIC (Candida parapsilosis) [µM] | MIC (Candida albicans) [µM] | MIC (Cryptococcus neoformans) [µM] | MIC (Candida tropicalis) [µM] | also measured
COc1cc([C@@H]2c3cc4c(cc3[C@@H](O[C@@H]3O[C@@H]5CO[C@@H](C)O[C@H]5[C@H](O)[C@H]3O)[C@H]3COC(=O)[C@H]23)OCO4)cc(OC)c1O [ETOPOSIDE] | 26200 | 1450 | 1300 | > 50000 | > 50000 | – | – | – | – | – | – | – | – | – | – | – | – | – | – | – | –
CN[C@@H]1[C@H](O[C@H]2[C@H](O[C@H]3[C@H](O)[C@@H](O)[C@H](N=C(N)N)[C@@H](O)[C@@H]3N=C(N)N)O[C@@H](C)[C@]2(O)C=O)O[C@@H](CO)[C@H](O)[C@H]1O [STREPTOMYCIN] | – | – | – | – | – | 4.2 (≈ 2.44 µg/mL) | 7.4 (≈ 4.3 µg/mL) | 5.4 (≈ 3.14 µg/mL) | 2.9 (≈ 1.69 µg/mL) | 8.6 (≈ 5 µg/mL) | 5 (≈ 2.91 µg/mL) | 2.1 (≈ 1.22 µg/mL) | 4 (≈ 2.33 µg/mL) | 2.1 (≈ 1.22 µg/mL) | – | – | – | – | – | – | –
O=Nc1c2ccccc2n2nnc3ccc(Cl)cc3c12 | – | – | – | – | – | 0.05 (≈ 0.0141 µg/mL) | 2.5 (≈ 0.707 µg/mL) | 1.8 (≈ 0.509 µg/mL) | 1.6 (≈ 0.452 µg/mL) | > 200 | 4.2 (≈ 1.19 µg/mL) | > 200 | > 5 | 0.1 (≈ 0.0283 µg/mL) | 7000 | 9.4 (≈ 2.66 µg/mL) | 19 (≈ 5.37 µg/mL) | 150 (≈ 42.4 µg/mL) | 0.8 (≈ 0.226 µg/mL) | 150 (≈ 42.4 µg/mL) | IC50 (ACHN): 11000 nM; IC50 (HeLa): 5400 nM; IC50 (IMR-32): 2300 nM; IC50 (WIL2-NS): 2700 nM; IC50 (L1210): 7400 nM; IC50 (CHO-K1): 31000 nM; IC50 5637: 2100 nM; IC50 (CCRF-CEM): 5000 nM; IC50 (MOLT-4): 2000 nM; IC50 (MT4): 1700 nM; IC50 (HT-29): 24000 nM; MIC (Aspergillus fumigatus): 9.4 µM (≈ 2.66 µg/mL)
O=Nc1c2cc(Cl)ccc2n2nnc3ccccc3c12 | 1100 | 1800 | 1900 | 1700 | 2100 | 0.4 (≈ 0.113 µg/mL) | 0.6 (≈ 0.17 µg/mL) | 4.7 (≈ 1.33 µg/mL) | > 10 | > 200 | > 5 | > 200 | > 5 | 0.8 (≈ 0.226 µg/mL) | 400 | > 200 | > 200 | > 200 | > 200 | > 200 | IC50 (ACHN): 2600 nM; IC50 (HeLa): 2700 nM; CC50 (Homo sapiens [10]): 900 nM; IC50 (IMR-32): 800 nM; IC50 (WIL2-NS): 200 nM; IC50 (L1210): 700 nM; IC50 (CHO-K1): 1600 nM; IC50 5637: 300 nM; IC50 (CCRF-CEM): 80 nM; IC50 (MOLT-4): 200 nM; CC50 (Homo sapiens [11]): 200 nM; CC50 (Lymphoblastoid cell): 350 nM; IC50 (MT4): 500 nM; IC50 (HT-29): 1300 nM; MIC (Aspergillus fumigatus): > 200 µM
CC[C@@]1(O)C(=O)OCc2c1cc1n(c2=O)Cc2cc3ccccc3nc2-1 [CAMPTOTHECIN] | 70 | 40 | 1040 | 35 | 30 | – | – | – | – | – | – | – | – | – | – | – | – | – | – | – | –
Clc1ccc(COC(Cn2ccnc2)c2ccc(Cl)cc2Cl)c(Cl)c1 (stereo unspecified) [MICONAZOLE] | – | – | – | – | – | – | – | – | – | – | – | – | – | – | – | 0.9 (≈ 0.375 µg/mL) | 7.5 (≈ 3.12 µg/mL) | 7.5 (≈ 3.12 µg/mL) | 0.9 (≈ 0.375 µg/mL) | 0.9 (≈ 0.375 µg/mL) | –
